According to ChEMBL document CHEMBL3526126, “Amide hydrolysis of a novel chemical series of microsomal prostaglandin E synthase-1 inhibitors induces kidney toxicity in the rat” (Drug Metab Dispos, 2013):
In brackets after ≈: the same amount, converted by molar mass.

Legend:
[1] = system: Rattus norvegicus; assay: Drug metabolism in Wistar Hannover rat assessed as formation of 4-(phenylethynyl)benzoic acid conjugated with mono-oxidized and sulfate conjugated matabolite in plasma at 500 umol/kg, po qd administered for 7 days measured on day 7 by LC-MS analysis; format: ADME, organism-based; details: in vivo, 168 h
[2] = Solubility in rat urine at pH 7 after 5 hrs; format: physicochemical
How it was run: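 Samples in rat urine at pH 7.0 were incubated at 37°C for 5 hours. They were analysed by HPLC on a C18 column with photodiode array and single mass detection.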

[3] = Cmax in male Wistar Hannover rat at 500 umol/kg, po qd administered for 7 days measured on day 7; details: in vivo
[4] = AUC (0 to 24 hrs) in Wistar Hannover rat at 1000 umol/kg, po qd measured on day 1; details: plasma
[5] = Cmax in Wistar Hannover rat at 1000 umol/kg, po qd measured on day 1; details: in vivo
[6] = system: Rattus norvegicus; assay: Drug metabolism in Wistar Hannover rat assessed as formation of 4-(phenylethynyl)benzoic acid metabolite conjugated with mono-oxidized metabolite in plasma at 500 umol/kg, po qd administered for 7 days measured on day 7 by LC-MS analysis; format: ADME, organism-based; details: in vivo, 168 h
[7] = system: Rattus norvegicus; assay: Toxicity in Wistar Hannover rat kidney assessed as increase in organ weight at 1000 umol/kg, po qd administered for 7 days measured on day 7 by necroscopic analysis; format: organism-based; details: in vivo, 168 h
[8] = system: Rattus norvegicus; assay: Drug metabolism in Wistar Hannover rat assessed as formation of mono-oxidized metabolite +16 in plasma at 500 umol/kg, po qd administered for 7 days measured on day 7 by LC-MS analysis; format: ADME, organism-based; details: in vivo, 168 h
[9] = Cmax in female Wistar Hannover rat at 500 umol/kg, po qd measured on day 1; details: in vivo
[10] = AUC (0 to 24 hrs) in female Wistar Hannover rat at 1000 umol/kg, po qd measured on day 1; details: plasma
[11] = AUC (0 to 24 hrs) in male Wistar Hannover rat at 500 umol/kg, po qd measured on day 1; details: plasma
[12] = system: Rattus norvegicus; assay: Toxicity in Wistar Hannover rat kidney assessed as transitional cell hyperplasia at 1000 umol/kg, po qd administered for 7 days measured after day 8 by hematoxylin/eosin staining-based light microscopic analysis; format: organism-based; details: in vivo, 168 h
How it was run: (§1)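 Wistar Hannover rats, about 8 weeks old, were gavaged once daily (10 ml/kg) for 7 days. One day after the last dose they were killed by carotid exsanguination under isoflurane/oxygen. Kidneys were fixed in buffered formalin, embedded in paraffin, sectioned, stained with hematoxylin and eosin, and examined by light microscopy.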

[13] = Drug metabolism in freshly prepared human hepatocytes assessed as amide hydrolysis at 1 to 10 uM by LC-MS analysis; format: ADME, cell-based, Hepatocyte
How it was run: (§2)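 Hepatocytes at 1 × 10^6 cells/ml in William's medium incubated at 37°C with gentle shaking under 5% CO2. Substrate was at […]. Metabolites were analysed by LC-MS.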

[14] = system: Rattus norvegicus; assay: Toxicity in Wistar Hannover rat kidney assessed as increase in plasma creatinine level at 1000 umol/kg, po qd administered for 7 days measured on day 7; format: organism-based; details: in vivo, 168 h
How it was run: (§3)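 Wistar Hannover rats, about 8 weeks old, were acclimatized about 2 weeks and randomized by body weight. Dosing was by oral gavage (10 ml/kg) once daily for 7 days, with vehicle controls. At the end of dosing, plasma (lithium heparin) was taken from the orbital plexus under isoflurane/oxygen anaesthesia, and urea and creatinine were measured.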

[15] = system: Rattus norvegicus; assay: Toxicity in Wistar Hannover rat kidney assessed as papillitis at 1000 umol/kg, po qd administered for 7 days measured after day 8 by hematoxylin/eosin staining-based light microscopic analysis; format: organism-based; details: in vivo, 168 h; how it was run: as §1
[16] = AUC (0 to 24 hrs) in female Wistar Hannover rat at 500 umol/kg, po qd measured on day 1; details: plasma
[17] = system: Rattus norvegicus; assay: Drug metabolism in Wistar Hannover rat assessed as formation of [14C]-4-(phenylethynyl)benzoic acid metabolite hyd in plasma at 500 umol/kg, po qd administered for 7 days measured on day 7 by radio monitoring method; format: ADME, organism-based; details: in vivo, 168 h
[18] = AUC (0 to 24 hrs) in male Wistar Hannover rat at 1000 umol/kg, po qd measured on day 1; details: plasma
[19] = system: Rattus norvegicus; assay: Toxicity in Wistar Hannover rat kidney assessed as inflammation in renal pelvis at 1000 umol/kg, po qd administered for 7 days measured after day 8 by hematoxylin/eosin staining-based light microscopic analysis; format: organism-based; details: in vivo, 168 h; how it was run: as §1
[20] = system: Rattus norvegicus; assay: Toxicity in Wistar Hannover rat kidney assessed as multiple pyogranuloma in renal pelvis at 1000 umol/kg, po qd administered for 7 days measured after day 8 by hematoxylin/eosin staining-based light microscopic analysis; format: organism-based; details: in vivo, 168 h; how it was run: as §1
[21] = Cmax in male Wistar Hannover rat at 1000 umol/kg, po qd measured on day 1; details: in vivo
[22] = Drug metabolism in Beagle dog hepatocytes assessed as amide hydrolysis at 1 to 10 uM by LC-MS analysis; format: ADME, cell-based, Canis lupus familiaris, Hepatocyte
How it was run: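 Cryopreserved male Beagle dog hepatocytes at 1 × 10^6 cells/ml in William's medium, shaken gently at 37°C under 5% CO2. Substrate was tested at two concentrations (1 and 10). Metabolites, including amide-hydrolysis products, were analysed by LC-MS.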

[23] = system: Rattus norvegicus; assay: Toxicity in Wistar Hannover rat kidney assessed as dilated tubules with hypertrophic nuclei and cytoplasm at 1000 umol/kg, po qd administered for 7 days measured on day 7 by necroscopic analysis; format: organism-based; details: in vivo, 168 h
[24] = system: Rattus norvegicus; assay: Toxicity in Wistar Hannover rat kidney assessed as increase in plasma urea level at 1000 umol/kg, po qd administered for 7 days measured on day 7; format: organism-based; details: in vivo, 168 h; how it was run: as §3
[25] = system: Rattus norvegicus; assay: Toxicity in Wistar Hannover rat kidney assessed as presence of dilated tubules mixed with basophils at 1000 umol/kg, po qd administered for 7 days measured on day 7 by necroscopic analysis; format: organism-based; details: in vivo, 168 h
[26] = Cmax in female Wistar Hannover rat at 500 umol/kg, po qd administered for 7 days measured on day 7; details: in vivo
[27] = AUC (0 to 24 hrs) in Sprague-Dawley rat at 1000 umol/kg, po qd administered for 7 days measured on day 7; format: ADME, organism-based; design: time < 24 hr, dose 1000 umol/kg, route oral; details: plasma
How it was run: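 Toxicity study 2: 2 female satellite rats per dose group. Dosing was once daily by oral gavage (10 ml/kg) for 7 days. Tail-vein EDTA blood was taken at 2, 4, 6, 7 and 24 h on day 1 and on day 7, then chilled and centrifuged to plasma. Parent and M1 were quantified by LC-MS/MS, with M1 measured in negative electrospray mode.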

[28] = Drug metabolism in cryopreserved human hepatocytes assessed as amide hydrolysis at 1 to 10 uM by LC-MS analysis; format: ADME, cell-based, Hepatocyte; how it was run: as §2
[29] = Drug metabolism in Sprague-Dawley rat hepatocytes assessed as formation of 4-(phenylethynyl)benzoic acid metabolite hyd at 1 to 10 uM by radio monitoring method; format: ADME, cell-based, Hepatocyte
How it was run: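 Hepatocytes at 1 × 10^6 cells/ml in William's medium were incubated at 37°C with gentle shaking under 5% CO2, with substrate at […]. Separation was on an Atlantis T3 column (100 × 4.6 mm) at 1 ml/min, split 1:20 to the ion source and a flow scintillation monitor. Scintillation cocktail was added at 4 ml/min through a 0.5 ml flow cell.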

Drug metabolism [1]: metabolite_detected
solubility at 5 h [2]: 45 µM (≈ 19.8 µg/mL)
Cmax [3]: 68 µM
AUC(0-t) at 24 h [4]: 1370 µM·h
Cmax [5]: 105 µM
Drug metabolism [6]: metabolite_detected
Drug metabolism [8]: metabolite_detected
Cmax [9]: 38 µM
AUC(0-t) at 24 h [10]: 1020 µM·h
AUC(0-t) at 24 h [11]: 840 µM·h
Drug metabolism [13]: metabolite_not_detected
AUC(0-t) at 24 h [16]: 450 µM·h
Drug metabolism [17]: metabolite_detected
AUC(0-t) at 24 h [18]: 610 µM·h
Cmax [21]: 46 µM
Drug metabolism [22]: metabolite_not_detected
Cmax [26]: 39 µM
AUC at 24 h [27]: 990 µM·h
Drug metabolism [28]: metabolite_not_detected
Drug metabolism [29]: metabolite_detected
Compound: NS(=O)(=O)c1ccccc1S(=O)(=O)NC(=O)c1ccc(C#Cc2ccccc2)cc1
Activity [7]: Toxic
Activity [12]: Toxic
Activity [14]: Toxic
Activity [15]: Toxic
Activity [19]: Toxic
Activity [20]: Toxic
Activity [23]: Toxic
Activity [24]: Toxic
Activity [25]: Toxic
